Test results reported in ChEMBL document CHEMBL1152452, “Modifications incorporated in CpG motifs of oligodeoxynucleotides lead to antagonist activity of toll-like receptors 7 and 9” (2009).
Calls of active or inactive are those of the source. The calls are words filed in the database; no cut-off is given here.

Legend:
J774 [1] = experiment: Activation of NF-kappaB in mouse J774 cells at 2.5 ug/ml after 1 hr by EMSA; assay type: cell-based
Summary of the method: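 Murine J774 macrophages in DMEM with 10% FBS and antibiotics, plated at 5×10^6 cells/well. ODNs were given alone or together for 1 h. For inhibition, the agonist ODN at 0.5 μg/mL was co-incubated with the modified ODN at 2.5 μg/mL. Nuclear extracts were resolved by EMSA on native polyacrylamide gels and read by autoradiography.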

J774 [2] = experiment: Inhibition of 5'-CTATCTGACGTTCTCTGT-3'-activated NF-kappaB activity in mouse J774 cells at 2.5 ug/ml after 1 hr by EMSA; assay type: cell-based
Summary of the method: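 J774 murine macrophages were grown in DMEM with 10% FBS and antibiotics, plated at 5 × 10^6 cells/well, and co-incubated for 1 h with the agonist ODN (0.5 µg/mL) and test ODN (2.5 µg/mL). Nuclear extracts were prepared and NF-κB binding was analysed by EMSA on native polyacrylamide gels with autoradiography.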

SMILES: COC1[C@H](n2cnc3c(N)ncnc32)O[C@H](COP(=O)(S)O[C@H]2C(OC)[C@H](n3cnc4c(=O)[nH]c(N)nc43)O[C@@H]2COP(=O)(S)O[C@H]2C[C@H](n3cc(C)c(=O)[nH]c3=O)O[C@@H]2COP(=O)(S)O[C@H]2C[C@H](n3ccc(N)nc3=O)O[C@@H]2COP(=O)(S)O[C@H]2C[C@H](n3cc(C)c(=O)[nH]c3=O)O[C@@H]2COP(=O)(S)O[C@H]2C[C@H](n3cnc4c(N)ncnc43)O[C@@H]2COP(=O)(S)O[C@H]2C[C@H](n3cc(C)c(=O)[nH]c3=O)O[C@@H]2COP(=O)(S)O[C@H]2C[C@H](n3ccc(N)nc3=O)O[C@@H]2CO)[C@H]1OP(=O)(S)OC[C@H]1O[C@@H](n2ccc(N)nc2=O)C[C@@H]1OP(=O)(S)OC[C@H]1O[C@@H](n2ccc(N)nc2=O)C[C@@H]1OP(=O)(S)OC[C@H]1O[C@@H](n2cc(C)c(=O)[nH]c2=O)C[C@@H]1OP(=O)(S)OC[C@H]1O[C@@H](n2cc(C)c(=O)[nH]c2=O)C[C@@H]1OP(=O)(S)OC[C@H]1O[C@@H](n2ccc(N)nc2=O)C[C@@H]1OP(=O)(S)OC[C@H]1O[C@@H](n2cc(C)c(=O)[nH]c2=O)C[C@@H]1OP(=O)(S)OC[C@H]1O[C@@H](n2ccc(N)nc2=O)C[C@@H]1OP(=O)(S)OC[C@H]1O[C@@H](n2cc(C)c(=O)[nH]c2=O)C[C@@H]1OP(=O)(S)OC[C@H]1O[C@@H](n2cnc3c(=O)[nH]c(N)nc32)C[C@@H]1OP(=O)(S)OC[C@H]1O[C@@H](n2cc(C)c(=O)[nH]c2=O)C[C@@H]1O (some centres not stated)
- Activity (J774 [1]): inactive
- Activity (J774 [2]): inactive
